# Columns and labels:
# Type in all cases: functional
# HepG2 [1] = assay: Antiproliferative activity against human HepG2 cells at 10 uM after 48 hrs by MTT assay realtive to control
# Summary of the method: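 MTT assay in triplicate wells. Cells (2 × 10^3/well) were attached 24 h, then treated at 0.1, 1, 10, 50 or 100 µM for 24, 48 or 72 h. MTT added for 4 h, SDS solubilisation, absorbance at 570/650 nm. Inhibition = 1 − (OD treated − blank)/(OD control − blank). Reported as mean ± SD of three independent experiments.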
# HepG2 [2] = assay: Cell cycle arrest in human HepG2 assessed as accumulation at G2/M phase at 2.5 uM after 48 hrs by propidium iodide-staining based flow cytometry (reference value: 9.13%)
# Summary of the method: (§1)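 HepG2 cells at 5.0 × 10^5/well were grown 24 h, then treated at 0, 2.5, 5.0 or 10.0 µM for 48 h alongside medium-only wells. Cells fixed in 70% ice-cold ethanol for ≥24 h, treated with RNase A at 37 °C for 30 min, then stained with propidium iodide for 30 min at 4 °C in the dark. DNA content read by flow cytometry. Average of at least three experiments.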
# HepG2 [3] = assay: Cytotoxicity against human HepG2 cells at 20 uM after 48 hrs by LDH release assay (reference value: 100%)
# Summary of the method: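 LDH release. HepG2 cells at 1.0 × 10^5/well were incubated 24 h at 37 °C, then treated at 2.5–40 µM for 48 h. Cells lysed with 2% lysate for 1 h gave the full-release (100%) reference; medium-only cells were the low control. LDH in the supernatant was measured per kit. Triplicates, three independent repeats.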
# HepG2 [4] = assay: Induction of mitochondrial membrane potential loss in human HepG2 cells assessed as mitochondrial membrane potential levels at 10 uM after 48 hrs by rhodamine-123 dye based FACS analysis (reference value: 90.4%)
# HepG2 [5] = assay: Cell cycle arrest in human HepG2 assessed as accumulation at G2/M phase at 5 uM after 48 hrs by propidium iodide-staining based flow cytometry (reference value: 9.13%); summary of the method: as §1
# HepG2 [6] = assay: Induction of mitochondrial membrane potential loss in human HepG2 cells assessed as mitochondrial membrane potential levels at 20 uM after 48 hrs by rhodamine-123 dye based FACS analysis (reference value: 90.4%)
smiles,measurement,setting,value
COc1cc2c(Nc3ccc(C#N)cc3)ncnc2cc1OCCCN1CCC(c2ccccc2)CC1,Activity,HepG2 [1],55.6%
same,Activity,HepG2 [2],10.49%
same,Activity,HepG2 [3],52.94%
same,Activity,HepG2 [4],84%
same,Activity,HepG2 [5],9.37%
same,Activity,HepG2 [6],55.9%
